The text below walks through data of ChEMBL document CHEMBL3621119, “Synthesis and Biological Evaluation of Manassantin Analogues for Hypoxia-Inducible Factor 1α Inhibition” (J Med Chem, 2015).

Data set [1] has as its target T1, Hypoxia inducible factors; HIF-1-alpha, HIF-2-alpha (Homo sapiens, UniProt Q16665+Q99814). In words: Inhibition of HIF1 in human HEK293T cells transfected with pGL3-5HRE-VEGF and pRL-SV40 after 24 hrs by dual luciferase reporter assay. It counts as cell-based. The following applies: hek-293t. The method, boiled down:
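HEK-293T cells seeded at 5×10^3/well, attached 24 h, then co-transfected with pGL3-5HRE-VEGF firefly luciferase reporter (five HRE copies from human VEGF promoter) and pRL-SV40 Renilla plasmid. Serially diluted compounds applied under 1% O2 for 24 h post-transfection. Dual-Glo read-out, firefly then Renilla luminescence, each after 10 min; firefly normalized to Renilla (RLU). Three independent experiments, mean ± SD.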
(Reporter assays use an easily measured gene product as a stand-in for the process of interest.)

Data set [2] is described as follows: Cytotoxicity against human HEK293T cells assessed as survival rate at 10 uM after 24 hrs by MTT assay. It counts as cell-based, HEK-293T. The following applies: read-out: Survival. The essentials: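 HEK-293T cells seeded at 1×10^4 cells/well and grown 24 h, then exposed under hypoxia for 24 h to serially diluted compounds (0.005–10 μM). MTT added and incubated 4 h at 37 °C. Formazan dissolved in DMSO, absorbance read at 540 nm. Survival expressed as % of cells. Three independent experiments.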

Data set [3] has as its target T1, Hypoxia inducible factors; HIF-1-alpha, HIF-2-alpha. In words: Inhibition of HIF1 in human HEK293T cells transfected with pGL3-5HRE-VEGF and pRL-SV40 after 24 hrs by dual luciferase reporter assay relative to normoxic condition. Format: cell-based. Also on record: concentration or dose not given beside the values. Particulars: HEK-293T, concentration not given here.

Data set [4] has as its target Hypoxia-inducible factor 1-alpha (Homo sapiens) (UniProt Q16665). In words: Inhibition of HIF-1 alpha in human HEK293T cells under hypoxic condition at 1 uM after 24 hrs by Western blot analysis. Format: cell-based. Particulars: HEK-293T. The method, boiled down:
(§1)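 HEK-293T cells held under hypoxia (1% O2) or normoxia for 24 h with or without 1 μM compound. Total protein lysates run on SDS-PAGE, transferred to nitrocellulose, blocked in 5% skim milk/TBS-0.1% Tween-20. Probed overnight at 4 °C with primary antibodies (HIF-1α, HIF-1β, Cdk6), then HRP secondary. Chemiluminescent detection, β-actin as loading control.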
For orientation: In western blotting, separated proteins are transferred to a membrane and probed.

For data set [5] the target is unchanged. The data set is described as follows: Inhibition of HIF1alpha in human HEK293T cells assessed as decrease of VEGF mRNA expression under hypoxic condition at 1 uM after 24 hrs by RT-PCR analysis. Format: cell-based. Particulars: HEK-293T. The method, boiled down:
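HEK-293T cells given 1 μM compound under hypoxia for 24 h, with a normoxic control. VEGF mRNA measured by real-time PCR on 10-fold diluted cDNA with gene-specific primers. Cycling: 50 °C 2 min, 95 °C 10 min, then 40 cycles of 95 °C 15 s and 60 °C 1 min. Mean CT normalized to β-actin.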

In data set [6] the target is Aryl hydrocarbon receptor nuclear translocator (Homo sapiens) (UniProt P27540). In words: Inhibition of HIF1beta in HEK293T cells under hypoxic condition at 1 uM after 24 hrs by Western blot analysis. Format: cell-based. Particulars: HEK-293T. The essentials:
as §1

Data set [7] has as its target Hypoxia-inducible factor 1-alpha (Homo sapiens) (UniProt Q16665). The data set is described as follows: Inhibition of HIF1alpha in human HEK293T cells assessed as decrease of Cdk6 expression under hypoxic condition at 1 uM after 24 hrs by Western blot analysis. Format: cell-based. The following applies: HEK-293T. The method, boiled down: as §1

Activity calls are given as the source filed them. The rule behind the calls is not given here.

Chain of Aryl hydrocarbon receptor nuclear translocator (Homo sapiens) (P27540 whole entry): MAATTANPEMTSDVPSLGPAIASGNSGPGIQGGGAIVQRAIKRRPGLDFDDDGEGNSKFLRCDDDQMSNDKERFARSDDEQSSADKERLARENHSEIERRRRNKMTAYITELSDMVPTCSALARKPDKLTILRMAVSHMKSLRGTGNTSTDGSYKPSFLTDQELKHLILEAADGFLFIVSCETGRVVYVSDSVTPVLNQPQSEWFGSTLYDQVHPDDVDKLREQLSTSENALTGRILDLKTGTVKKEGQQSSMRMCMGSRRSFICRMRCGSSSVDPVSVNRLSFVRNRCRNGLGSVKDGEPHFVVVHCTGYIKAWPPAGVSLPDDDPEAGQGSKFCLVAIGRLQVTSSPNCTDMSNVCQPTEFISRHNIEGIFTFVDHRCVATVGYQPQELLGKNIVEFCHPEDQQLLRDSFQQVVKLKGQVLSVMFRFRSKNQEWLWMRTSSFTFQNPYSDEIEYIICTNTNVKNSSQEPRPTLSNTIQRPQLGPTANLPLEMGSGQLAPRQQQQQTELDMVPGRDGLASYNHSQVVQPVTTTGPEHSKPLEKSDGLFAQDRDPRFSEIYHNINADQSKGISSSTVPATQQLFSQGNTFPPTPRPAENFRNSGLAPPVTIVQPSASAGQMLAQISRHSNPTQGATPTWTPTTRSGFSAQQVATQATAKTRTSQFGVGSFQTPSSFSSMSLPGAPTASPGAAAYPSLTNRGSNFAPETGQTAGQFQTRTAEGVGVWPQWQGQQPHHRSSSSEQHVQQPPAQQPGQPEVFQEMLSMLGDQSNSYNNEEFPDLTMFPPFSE
Chain of Hypoxia-inducible factor 1-alpha (Homo sapiens) (Q16665 whole entry, looked up): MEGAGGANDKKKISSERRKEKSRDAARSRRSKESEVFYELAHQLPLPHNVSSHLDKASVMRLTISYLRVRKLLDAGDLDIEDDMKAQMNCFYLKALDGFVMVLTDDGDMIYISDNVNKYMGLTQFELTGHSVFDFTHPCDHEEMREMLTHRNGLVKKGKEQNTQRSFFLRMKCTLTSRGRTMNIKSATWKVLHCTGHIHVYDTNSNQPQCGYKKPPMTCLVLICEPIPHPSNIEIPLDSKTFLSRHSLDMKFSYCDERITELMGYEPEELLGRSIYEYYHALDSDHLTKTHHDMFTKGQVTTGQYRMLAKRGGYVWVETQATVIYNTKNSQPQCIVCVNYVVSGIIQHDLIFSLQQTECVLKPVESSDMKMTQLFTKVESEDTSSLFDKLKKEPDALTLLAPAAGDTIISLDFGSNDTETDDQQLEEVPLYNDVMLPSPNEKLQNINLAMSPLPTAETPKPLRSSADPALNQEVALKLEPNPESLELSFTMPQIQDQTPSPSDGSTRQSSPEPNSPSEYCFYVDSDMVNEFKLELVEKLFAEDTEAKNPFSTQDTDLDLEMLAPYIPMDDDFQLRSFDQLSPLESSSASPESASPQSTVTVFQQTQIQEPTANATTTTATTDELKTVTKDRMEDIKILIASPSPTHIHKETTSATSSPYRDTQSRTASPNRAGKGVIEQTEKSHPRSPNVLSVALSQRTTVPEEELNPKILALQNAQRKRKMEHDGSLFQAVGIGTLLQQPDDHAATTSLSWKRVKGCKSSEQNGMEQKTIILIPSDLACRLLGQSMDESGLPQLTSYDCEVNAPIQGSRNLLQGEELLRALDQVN

As to `COc1ccc([C@@H](OC)[C@@H](C)Oc2ccc([C@H]3O[C@H](c4ccc(O[C@H](C)[C@H](OC)c5ccc(OC)c(OC)c5)c(OC)c4)[C@H](C)[C@H]3C)cc2OC)cc1OC`, in data set [1], the half-inhibitory concentration (IC50) was found to be 430 nM. Also, the viability at 24 h, 10 µM in data set [2] is > 80%. In addition, the inhibition in data set [3] worked out at 102%.
For `COc1ccc(C(=O)[C@@H](C)Oc2ccc([C@H]3O[C@H](c4ccc(O[C@H](C)C(=O)c5ccc(OC)c(OC)c5)c(OC)c4)[C@H](C)[C@H]3C)cc2OC)cc1OC` the same measures were 910 nM, > 80% and 114%.
`COc1ccc(C(=O)COc2ccc([C@H]3O[C@H](c4ccc(OCC(=O)c5ccc(OC)c(OC)c5)c(OC)c4)[C@H](C)[C@H]3C)cc2OC)cc1OC`: the inhibition entry in data set [4], in data set [5] and in data set [7] was “Active” throughout. In addition, the inhibition entry in data set [6] is “inactive”. The molecule also came in with a concentration for half-maximal inhibition (IC50) in data set [1] of 350 nM. In addition, the viability at 24 h, 10 µM in data set [2] is > 80%. Also, the inhibition in data set [3] was determined as 93%.
As for `COc1ccc([C@@H](O)COc2ccc([C@H]3O[C@H](c4ccc(OC[C@H](O)c5ccc(OC)c(OC)c5)c(OC)c4)[C@H](C)[C@H]3C)cc2OC)cc1OC`, the IC50 in data set [1] was determined as 380 nM. Moreover, the viability at 24 h, 10 µM in data set [2] was > 80%. The inhibition in data set [3] was 94%.
For `COc1ccc(C(=O)[C@@H](C)Oc2ccc([C@H]3O[C@H](c4ccc(O[C@H](C)C(=O)c5ccc(OC)c(O)c5)c(OC)c4)[C@H](C)[C@H]3C)cc2OC)cc1O` the same measures were 2110 nM, > 80% and 78%.
In the case of `COc1cc([C@H]2O[C@H](c3ccc(O[C@H](C)[C@H](O)c4ccccc4)c(OC)c3)[C@H](C)[C@H]2C)ccc1O[C@H](C)[C@H](O)c1ccccc1`, the half-maximal inhibitory concentration (IC50) in data set [1] stood at 590 nM. Also, the viability at 24 h, 10 µM in data set [2] is > 80%. The inhibition in data set [3] was determined as 79%.
In the case of `COc1cc([C@H]2O[C@H](c3ccc(O[C@H](C)C(=O)c4ccccc4)c(OC)c3)[C@H](C)[C@H]2C)ccc1O[C@H](C)C(=O)c1ccccc1`, the inhibition entry in data set [4], in data set [5] and in data set [7] was “Active” each time. Besides, the inhibition result in data set [6] is “inactive”. This molecule came in with an IC50 in data set [1] of 690 nM. Moreover, the viability at 24 h, 10 µM in data set [2] was > 80%. For the same molecule, the inhibition in data set [3] stood at 101%.
Consider `COc1ccc([C@@H](O)[C@@H](C)Oc2ccc([C@H]3O[C@H](c4ccc(OC)c(OC)c4)[C@H](C)[C@H]3C)cc2OC)cc1OC`, for which the inhibition result in data set [4], in data set [5] and in data set [7] was “Active” each time. For the same molecule, in data set [6], the inhibition result is “inactive”. For the same molecule, the IC50 in data set [1] worked out at 320 nM. Besides, the viability at 24 h, 10 µM in data set [2] is > 80%. For the same molecule, in data set [3], the inhibition turned out to be 113%.
In data set [1], `COc1ccc(CCOc2ccc([C@H]3O[C@H](c4ccc(OCCc5ccc(OC)c(OC)c5)c(OC)c4)[C@H](C)[C@H]3C)cc2OC)cc1OC` returned an IC50 of 1440 nM. Besides, the viability at 24 h, 10 µM in data set [2] is > 80%. The inhibition in data set [3] was 64%.
For `COc1ccc(C(=O)COc2cc(C(=O)[C@@H](C)Oc3ccc([C@H]4O[C@H](c5ccc(O[C@H](C)C(=O)c6ccc(OC)c(OCC(=O)c7ccc(OC)c(OC)c7)c6)c(OC)c5)[C@H](C)[C@H]4C)cc3OC)ccc2OC)cc1OC`, in data set [2], the viability at 24 h, 10 µM was > 80%. In addition, the inhibition in data set [3] came to 36%.
In data set [1], `COc1ccc(C(=O)[C@@H](C)Oc2ccc([C@H]3O[C@H](c4ccc(OC)c(OC)c4)[C@H](C)[C@H]3C)cc2OC)cc1OC` displayed a concentration for half-maximal inhibition (IC50) of 3700 nM. The viability at 24 h, 10 µM in data set [2] is > 80%. Moreover, the inhibition in data set [3] is 82%.
`COc1ccc([C@H](COc2ccc([C@H]3O[C@H](c4ccc(OC[C@H](OC)c5ccc(OC)c(OC)c5)c(OC)c4)[C@H](C)[C@H]3C)cc2OC)OC)cc1OC` gave an IC50 in data set [1] of 1930 nM. The viability at 24 h, 10 µM in data set [2] is > 80%. Further, the inhibition in data set [3] is 87%.

In general, IC50 refers to the concentration at which inhibition is half-maximal. As usually defined, the inhibition is the relative decrease from the control value, in per cent.
